Measured values from different studies.
Lines come from different studies, so protocols differ.
Target: Insulin receptor (INSR, Homo sapiens, UniProt P06213)

The remaining signal of `N#CCCc1ccc2c(c1)-c1[nH]c3ccc([N+](=O)[O-])cc3c1CC(=O)N2` is reported as 94.1% (cell-free assay; 0.5 µM).
For `Cc1nc(C2CCN(C(=O)c3ccc(OC(F)(F)F)cc3N)CC2)c2ncc(N3CCN(C)CC3)cc2n1`, the remaining binding was 93% (cell-free assay, competition with immobilised ligand; 1 µM).
`O=C1NC(=O)c2cc(Nc3ccc(F)cc3)c(Nc3ccc(F)cc3)cc21` gave a remaining signal of 98.3% (cell-free assay; 0.5 µM).
With `CNC(=O)c1cc(Oc2ccc(NC(=O)Nc3ccc(Cl)c(C(F)(F)F)c3)cc2)ccn1` the inhibition was 3% (enzyme activity, inhibitor; 0.3 µM).
`COc1cc2ncnc(Nc3ccc(Oc4ccccc4)c(C)c3C)c2cc1OC` gave an inhibition of 5% (enzyme activity, inhibitor; 1 µM).
The remaining binding of `CO[C@@H](C)c1c(Nc2ccc([C@H](N(C)C(=O)C3CCS(=O)(=O)CC3)C(F)(F)F)cc2)cnc2cc(Cl)nn12` is reported as 87% (cell-free assay, competition with immobilised ligand; 1 µM).
The activity vs control of `COc1cc(/C=C/C(=O)CC(=O)/C=C/c2ccc(O)c(OC)c2)ccc1O` is reported as 46% (enzyme activity, inhibitor; 1 µM).
The inhibition of `CN(C)C1CCN(CC#Cc2nn(C3CCCC3)c3nc(NCc4ccccc4)ncc23)C1` (centres unmarked) is reported as 7% (enzyme activity, inhibitor, FRET; 0.1 µM).
`CNCc1ccc(-c2cc(-c3nc(-c4ccc(S(=O)(=O)C(C)C)cc4)cnc3N)on2)cc1` has an inhibition of 0% (enzyme activity, inhibitor; 2 µM).
`O=C1CCc2cc(Nc3cc(OC4CCOCC4)c([N+](=O)[O-])cc3Cl)ccc2N1` gave a remaining binding of 93% (cell-free assay, competition with immobilised ligand; 1 µM).
With `CNC(=O)c1ccccc1Nc1cc(Nc2ccc(N3CCOCC3)cc2OC)ncc1C(F)(F)F` the inhibition was over 50% (enzyme activity, inhibitor; 1 µM).
`CN1CC(Oc2cnc(C#N)cc2-c2ccn3nc(NC(=O)C4CC4)cc3c2)C1` has an inhibition of -2% (enzyme activity, inhibitor; 1 µM).
`Nc1ncnc2occ(-c3ccc(NC(=O)Nc4cc(C(F)(F)F)ccc4F)cc3)c12` gave a remaining signal of 3.2% (cell-free assay; 20 µM).
`O=C1Nc2ccc(Cl)cc2C1=Cc1cc(Cl)c(O)c(Cl)c1` gave a remaining signal of 99.2% (cell-free assay; 0.5 µM).
For `CSc1cccnc1N1CCN(Cc2nc3ccccc3[nH]2)CC1`, the remaining binding was 85% (cell-free assay, competition with immobilised ligand; 1 µM).
`Cc1ccc(Nc2nccc(N(C)c3ccc4c(C)n(C)nc4c3)n2)cc1S(N)(=O)=O` gave an inhibition of 6% (enzyme activity, inhibitor; 0.3 µM).
`O=C(O)[C@H]1[C@H](Cn2nnc3ccccc3c2=O)CC[C@@H]1C(=O)c1ccc(OCCC2CCOCC2)cc1` gave a remaining binding of 78% (cell-free assay, competition with immobilised ligand; 1 µM).
`Cc1ccc(C(=O)NCc2ccsc2)cc1C#Cc1cn(C(C)C)c2ncnc(N)c12` gave an activity vs control of 82% (enzyme activity, inhibitor; 1 µM).
The activity vs control of `Cc1cc(NC(=O)c2cccc3cc(-c4cccc5[nH]nc(N)c45)ccc23)ccc1F` is reported as 107% (enzyme activity, inhibitor; 0.1 µM).
`C[C@@H]1CN(c2cc(-c3nn(C)c4ccc(OC5(C)CC5)cc34)ncn2)C[C@H](C)O1` gave a remaining binding of 100% (cell-free assay, competition with immobilised ligand; 1 µM).
With `CS(=O)(=O)Nc1cccc(-c2csc(NC(=O)CSc3nc4nccnc4c(=O)n3CCc3ccccc3)n2)c1` the inhibition was 1% (enzyme activity, inhibitor; 10 µM).
For `N#CC1(c2ccccn2)CCN(Cc2cc(C(=O)N3CCCC3)c(=O)n3ccccc23)CC1`, the remaining binding was 88% (cell-free assay, competition with immobilised ligand; 1 µM).
The inhibition of `CCCS(=O)(=O)Nc1ccc(F)c(C(=O)c2c[nH]c3ncc(-c4ccc(Cl)cc4)cc23)c1F` is reported as under 10% (enzyme activity, inhibitor; 1 µM).
